Screening results as filed in PubChem BioAssay.
DENV2 CPE rescue – DENV2-induced cell death inhibition. 350,000 compounds, 1.7% hits. DENV2-infected cells, cytopathic effect rescue, plate reader. CPE inhibition, % at 9.99 µM. AID 651640; in the data active = CPE inhibition above about 20%, passing the limit was not always enough; inconclusive = no clear call, values can overlap the other calls; tested in BHK-21 cells;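 note: 0% = median of neutral control wells and 100% = median of positive control wells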
C2C12 statin – suppressors of simvastatin-induced myotoxicity in C2C12 myotubes | ATP luminescence, 48 h; scaled: DMSO 0, geranylgeraniol control 100 | rescue of ATP level, % at 7.49 µM | 330,000 compounds, 0.78% hits | AID 602340;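 active = mean ATP rescue above about 67%, or every replicate alone reaching that limit, limit read from the data, passing the limit was not always enough; inconclusive = no clear call, values can overlap the other calls; inactive = mean under the limit and some replicate under it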;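 note: myotubes were challenged with 10 µM simvastatin during compound exposure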
E-sel inducer – E-selectin induction on HUVECs; HUVEC E-selectin immunofluorescence imaging; normalized: neutral wells 0, TNF-alpha wells 100; 260,000 compounds, 0.37% hits; P16581; activation, % at 7.58 µM;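 active = mean E-selectin-positive cell signal at least 10% of the positive control, reached in at least 60% of replicates, without over 20% cell loss; inconclusive = no rule given, readout overlaps actives, possibly toxicity-flagged; inactive = the rest, including those meeting only one limit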
Target sequence (P16581 whole entry, looked up): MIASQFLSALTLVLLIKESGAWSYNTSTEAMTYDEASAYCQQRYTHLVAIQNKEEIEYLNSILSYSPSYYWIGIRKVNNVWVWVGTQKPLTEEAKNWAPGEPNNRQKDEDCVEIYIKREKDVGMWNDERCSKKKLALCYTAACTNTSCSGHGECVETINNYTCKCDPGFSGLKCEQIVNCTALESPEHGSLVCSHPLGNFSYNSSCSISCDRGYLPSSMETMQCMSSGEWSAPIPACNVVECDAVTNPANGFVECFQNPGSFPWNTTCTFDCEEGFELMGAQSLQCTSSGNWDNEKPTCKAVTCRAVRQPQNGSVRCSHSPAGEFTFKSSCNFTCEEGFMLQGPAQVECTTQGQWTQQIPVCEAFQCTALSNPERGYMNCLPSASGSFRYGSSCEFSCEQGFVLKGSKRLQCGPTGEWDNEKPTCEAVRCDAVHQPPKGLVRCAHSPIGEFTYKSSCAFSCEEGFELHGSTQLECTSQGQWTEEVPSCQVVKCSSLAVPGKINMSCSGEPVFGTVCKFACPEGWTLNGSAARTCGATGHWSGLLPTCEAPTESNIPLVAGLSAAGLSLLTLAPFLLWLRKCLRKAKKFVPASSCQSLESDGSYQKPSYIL
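Test system – human umbilical vein endothelial cells (HUVEC), E-selectin induction · Input – 3,000 HUVEC seeded per well · Buffer or medium – EGM-2, gelatin · Compound dosing – single-point compound dose · Detection – immunofluorescence imaging · Measure – percent E-selectin-positive cells · Controls – TNF-alpha high, DMSO low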
Active calls of the source: *; u = inconclusive; x = no result shown. A selection: hits, their analogues and other compounds. The true share with any hit is near 2.2%.

SMILES	DENV2 CPE rescue	C2C12 statin	E-sel inducer
Cc1ccc(-c2nnn(CC(=O)N(c3ccc(F)cc3)C(C(=O)NC3CCCC3)c3ccco3)n2)o1 (configuration not stated)	3	x	x
Cn1c2ccccc2c2cc(C(=O)NNC(=O)CCl)sc21	3	x	x
CCCNC(=O)N1C[C@H](C)[C@@H](OC)CN(C)C(=O)c2ccc(NC(C)=O)cc2OC[C@@H]1C	1	x	x
C[C@@H](NC(=O)C[C@@H]1CC[C@H](NC(=O)c2cccnc2)[C@H](CO)O1)c1ccccc1	-1	-1	0
C[C@@H](NC(=O)C[C@H]1C=C[C@@H](NC(=O)C2CCOCC2)[C@@H](CO)O1)c1ccccc1	7	0	0
O=C(NC1CCN(Cc2ccccc2)CC1)c1ccc(CS(=O)c2ccc(F)cc2)o1 (configuration not stated)	9	13	0
C(=C(c1ccccc1)c1ccccc1)c1ccccn1	54*	1	0
CC=Cc1ccc2n(c1=O)C[C@@H]1[C@@H](CO)[C@H](C(=O)N[C@@H](C)c3ccccc3)N(C(=O)c3cnccn3)[C@H]21 (mixture of isomers)	-2	6	-2
CCOC(=O)C1=C(C)N(CCCCCC(=O)O)C(=O)NC1c1ccccc1Cl (configuration not stated)	1	105*	x
CC(=O)c1ccc2c3c(cc(C)c2c1)CCCC3	25*	3	0
CCCC(=O)Nc1ccc2c(c1)OC[C@H](C)N(C(=O)c1cnccn1)C[C@H](C)[C@H](OC)CN(C)C2=O	-4	-1	1
COc1ccc(S(=O)(=O)Nc2ccc3c(c2)CC(=O)N([C@@H](C)CO)C[C@@H](C)[C@H](CN(C)Cc2ccc(Oc4ccccc4)cc2)O3)cc1	9	97*	0
C[C@H]1CN([C@@H](C)CO)C(=O)c2cccc(NS(=O)(=O)c3cn(C)cn3)c2O[C@@H]1CN(C)C(=O)Nc1ccc(C(F)(F)F)cc1	-2	-53	u
CC(=O)N1[C@@H](CO)[C@@H](c2ccc(-c3ccc(C#N)cc3)cc2)C12CN(C(=O)C1CC1)C2	8	x	0
CC1CCc2sc3nc(NCc4ccco4)n4ncnc4c3c2C1 (configuration not stated)	x	16	x
C[C@H]1CN([C@@H](C)CO)C(=O)c2cccc(NC(=O)Nc3ccc(F)cc3)c2O[C@@H]1CN(C)Cc1ccccc1	0	-5	0
COc1ccc(C2CC(=O)c3cnc(N)nc3C2)c(OC)c1 (configuration not stated)	x	106*	x
COc1ccccc1CN1[C@H](CO)[C@@H]2c3ccccc3N(C(=O)C3CCC3)C[C@@H]21	-11	10	0
CC(C)NC(=O)Nc1ccc2c(c1)C(=O)N([C@@H](C)CO)C[C@H](C)[C@H](CN(C)Cc1ccncc1)OCCCC[C@H](C)O2	-1	x	0
C[C@@H]1CN([C@H](C)CO)C(=O)c2cc(NC(=O)Nc3ccc(C(F)(F)F)cc3)ccc2O[C@H]1CN(C)Cc1ccc(C(=O)Nc2ccccc2N)cc1	22*	x	16
C[C@H](CO)N1C[C@H](C)[C@@H](CN(C)CC2CC2)Oc2c(NS(=O)(=O)c3cccs3)cccc2C1=O	-8	16	x
Cc1ccc(NC(=O)N2CCCC2)cc1Cl	-4	x	x
COCC(=O)N1CC[C@@H]2[C@H](CO)Nc3ccc(C#Cc4ccc(OC)cc4)cc3[C@@H]21	8	1	2
Cc1nc2nc3c(c(=O)n2[nH]1)CCC3	x	x	1
Cn1c(=O)c2cc(S(=O)(=O)NC(C(=O)Nc3cccc(F)c3)c3ccccc3)ccc2n(C)c1=O (configuration not stated)	78*	x	0
SMILES	DENV2 CPE rescue	C2C12 statin	E-sel inducer
CCC(NS(=O)(=O)c1ccc(C)cc1)C(=O)Nc1ccc(NC(C)=O)cc1 (configuration not stated)	x	138*	x
CC(C)(O)C#Cc1ccc([C@H]2[C@H](CO)N3CCCCN(C(=O)c4ccc(F)cc4)C[C@@H]23)cc1	21*	x	0
Cc1cc(C)nc(SCC(=O)Nc2ccc(Br)cn2)n1	x	-12	x
O=C(Nc1cccc(O)c1)c1ccc(S(=O)(=O)N2CCCCCC2)cc1	-3	-3	1
C[C@H](CO)N1C[C@H](C)[C@H](CN(C)S(=O)(=O)c2ccc(F)cc2)OCCCC[C@H](C)Oc2ccc(NC(=O)c3ccccc3)cc2C1=O	28*	x	0
O=C(NC(=S)N1CCN(c2ccc([N+](=O)[O-])cc2)CC1)c1ccccc1	1	x	33*
COc1ccc(-c2ccc([C@@H]3[C@H]4CN(C(=O)C5CC5)CC(=O)N4[C@H]3CO)cc2)cc1	31*	x	0
CC(=O)Nc1ccc(NC(=O)COc2ccc(Cl)cc2Cl)cc1	6	-3	48*
CCC(=O)N1CC2(C1)[C@H](c1ccc(-c3ccccc3)cc1)[C@@H](CO)N2S(C)(=O)=O	0	x	0
C[C@@H]1CN([C@H](C)CO)C(=O)c2cccc(NC(=O)NC3CCCCC3)c2O[C@@H]1CN(C)C(=O)Nc1ccccc1	-11	3	x
Cc1ccccc1-c1ccc(CN2C(C)C(=O)N(Cc3cn(Cc4ccco4)nn3)CCS2(=O)=O)cc1 (configuration not stated)	12	6	0
CCCNC(=O)NC[C@H]1[C@@H](c2ccc(C3=CCCC3)cc2)[C@H](CO)N1C(=O)CC	-2	-9	0
CCCC(=O)Nc1ccc2c(c1)OC[C@@H](C)NC[C@H](C)[C@@H](OC)CN(C)C2=O	12	-11	0
COc1ccc(C#Cc2ccc([C@@H]3[C@H]4CN(C(=O)c5cccnc5)CC(=O)N4[C@H]3CO)cc2)cc1	-4	x	-1
C[C@@H]1CN([C@H](C)CO)C(=O)Cc2cc(NS(=O)(=O)c3ccc(Cl)cc3)ccc2O[C@H]1CN(C)CC1CC1	-4	8	0
COc1ccc(S(=O)(=O)N2CC[C@@H]3[C@@H](CO)Nc4ccc(-c5ccc(C#N)cc5)cc4[C@@H]32)cc1	7	-73	0
Cc1nc2ccccc2c(=O)n1-c1ccc(NS(=O)(=O)c2ccccc2)cc1	68*	2	-1
C[C@@H]1CCCCO[C@H](CN(C)C(=O)Nc2ccc(C(F)(F)F)cc2)[C@H](C)CN([C@H](C)CO)C(=O)c2cc(NC(=O)C3CCCCC3)ccc2O1	32*	-113	0
CC=Cc1ccc2n(c1=O)C[C@@H]1[C@@H](CO)[C@H](C(=O)NCC3CC3)[C@H]2N1CC1CCOCC1 (mixture of isomers)	-5	-8	1
O=C(c1ccccc1F)N1C[C@H]2[C@@H](c3ccccc31)[C@@H](CO)N2CC1CCCCC1	-7	13	-1
CCCNC(=O)N1CC2(CCN(C(=O)CCC)CC2)c2c(n(C)c3cc(OC)ccc23)[C@H]1CO	-2	x	0
C/C=C/c1ccc2c(c1)[C@H]1[C@H](CCN1S(=O)(=O)c1ccccc1)[C@H](CO)N2	-6	-16	0
Cc1cc(Cl)c(S(=O)(=O)N2CC(C)OC(C)C2)cc1OCC(N)=O (configuration not stated)	x	135*	x
C[C@@H]1CN([C@H](C)CO)C(=O)Cc2cc(NC(=O)c3ccncc3)ccc2O[C@H]1CN(C)C	5	2	8
CN1c2ccc(Br)cc2[C@@H]2[C@@H](CCN2S(=O)(=O)c2ccccc2F)[C@H]1CO	-6	-7	0
O=C(Nc1ccncc1)c1ccc2c(c1)S(=O)(=O)c1ccccc1C2=O	53*	-19	0
Cc1ccc(C(=O)OCC(=O)N(C)c2c(N)n(Cc3ccccc3)c(=O)[nH]c2=O)s1	36*	-4	0
